Assay results from ChEMBL document CHEMBL2029267, “Rapid assembly of a library of lipophilic iminosugars via the thiol-ene reaction yields promising pharmacological chaperones for the treatment of Gaucher disease” (J Med Chem, 2012).
Changes are numbered by the printed parent chain. Calls of active or inactive are those of the source. The rule behind the calls is not given here.

What was measured:
[1] = target: T1, Lysosomal acid glucosylceramidase (Homo sapiens) (UniProt P04062); experiment: Thermal denaturation of human glucocerebrosidase by differential scanning fluorimetry assessed as change in melting temperature at 100 uM and pH 7
T1 sequence (whole entry): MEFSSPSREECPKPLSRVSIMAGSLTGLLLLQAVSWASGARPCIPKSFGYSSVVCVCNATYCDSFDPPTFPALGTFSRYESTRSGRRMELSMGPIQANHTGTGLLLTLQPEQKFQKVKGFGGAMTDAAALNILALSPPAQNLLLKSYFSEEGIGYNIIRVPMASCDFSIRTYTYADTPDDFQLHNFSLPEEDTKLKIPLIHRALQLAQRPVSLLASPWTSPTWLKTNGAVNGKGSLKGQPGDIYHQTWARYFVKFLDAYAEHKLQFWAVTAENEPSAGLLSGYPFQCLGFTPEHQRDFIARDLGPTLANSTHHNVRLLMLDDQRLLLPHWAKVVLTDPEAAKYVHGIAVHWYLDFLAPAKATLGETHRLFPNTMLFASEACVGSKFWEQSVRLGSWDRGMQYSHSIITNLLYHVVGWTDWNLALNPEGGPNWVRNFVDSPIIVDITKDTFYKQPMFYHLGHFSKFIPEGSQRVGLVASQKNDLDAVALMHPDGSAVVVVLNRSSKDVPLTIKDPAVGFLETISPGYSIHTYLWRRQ

[2] = system: T2, Lysosomal acid glucosylceramidase (Homo sapiens), P04062 [N409S]; experiment: Activation of intracellular glucocerebrosidase p.N370S mutant in gaucher patient fibroblast using 4-methylumbelliferyl beta-D-glucopyranoside as substrate relative to control
T2 sequence (whole entry): T1 sequence (whole entry) with N409S

Homo sapiens [3] = species on record: Homo sapiens; experiment: Activation of intracellular glucocerebrosidase p.L444P mutant in gaucher patient fibroblast using 4-methylumbelliferyl beta-D-glucopyranoside as substrate relative to control
Homo sapiens [4] = species on record: Homo sapiens; experiment: Activation of intracellular glucocerebrosidase p.L444P mutant in gaucher patient fibroblast using 4-methylumbelliferyl beta-D-glucopyranoside as substrate assessed as concentration at which 50% of maximum increase in activity
[5] = target: T3, Beta-galactosidase (Homo sapiens) (UniProt P16278); experiment: Inhibition of human lysosomal beta-galactosidase using 4-methylumbelliferyl beta-Dgalactopyranoside as substrate at 200 uM by fluorimetric analysis
T3 sequence (whole entry): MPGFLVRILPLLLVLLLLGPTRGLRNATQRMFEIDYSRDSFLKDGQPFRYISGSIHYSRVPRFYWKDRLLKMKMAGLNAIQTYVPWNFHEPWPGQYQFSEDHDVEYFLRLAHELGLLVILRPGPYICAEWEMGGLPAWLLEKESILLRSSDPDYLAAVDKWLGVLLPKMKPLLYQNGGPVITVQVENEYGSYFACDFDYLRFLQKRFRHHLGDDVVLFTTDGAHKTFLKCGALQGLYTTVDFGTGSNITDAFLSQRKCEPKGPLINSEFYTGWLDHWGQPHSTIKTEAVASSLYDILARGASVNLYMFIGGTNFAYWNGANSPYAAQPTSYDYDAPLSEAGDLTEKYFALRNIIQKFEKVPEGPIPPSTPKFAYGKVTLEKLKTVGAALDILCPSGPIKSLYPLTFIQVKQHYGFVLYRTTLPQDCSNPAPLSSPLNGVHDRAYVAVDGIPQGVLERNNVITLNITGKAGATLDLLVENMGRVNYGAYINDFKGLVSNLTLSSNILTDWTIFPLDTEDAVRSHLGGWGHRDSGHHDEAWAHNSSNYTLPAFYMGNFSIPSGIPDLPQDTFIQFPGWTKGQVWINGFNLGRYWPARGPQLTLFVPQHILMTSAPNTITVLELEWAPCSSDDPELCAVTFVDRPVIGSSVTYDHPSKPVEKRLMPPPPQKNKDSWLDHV
Outline: (§1)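 Enzyme source was a lysosomal-enzyme-enriched ConA-bound human placental fraction, run in 100 mM citrate–phosphate pH 4.5 with 0.025% human serum albumin at 37 °C. Compound was tested at 200 μM in triplicate. An equal volume of 4-MU substrate was added: α-Glc 3.0 mM (α-glucosidase), α-Gal 1.0 mM (α-galactosidase), β-Gal 0.5 mM (β-galactosidase). Reactions were stopped with 4-fold excess 100 mM aminomethylpropanol and fluorescence read at 365/460 nm.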

Homo sapiens [6] = species on record: Homo sapiens; experiment: Inhibition of human lysosomal alpha-galactosidase using 4-methylumbelliferyl alpha-D-galactopyranoside as substrate at 200 uM by fluorimetric analysis
Outline: as §1

[7] = target: Lysosomal alpha-glucosidase (Homo sapiens) (UniProt P10253); experiment: Inhibition of human lysosomal alpha-glucosidase using 4-methylumbelliferyl alpha-D-glucopyranoside as substrate at 200 uM by fluorimetric analysis
Outline: as §1

[8] = target: T4, Lysosomal acid glucosylceramidase (Homo sapiens, UniProt P04062); experiment: Competitive inhibition of wild type human glucocerebrosidase using 2,4-dinitrophenyl beta-D-glucopyranoside as substrate after 3 mins by Dixon and Line-Weaver Burk plot analysis at pH 5
T4 sequence (P04062 whole entry): T1 sequence (whole entry)
Outline: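 Continuous UV assay with 4.0 nM GBA and 2,4-dinitrophenyl β-D-glucoside, started by adding enzyme. A400 was followed, linear over 3 min. Three substrate levels were run at about seven inhibitor levels (0.2–5 Ki), with nonlinear fit to a competitive model checked by Dixon and Lineweaver–Burk plots.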

[9] = system: T2, Lysosomal acid glucosylceramidase (Homo sapiens), P04062 [N409S]; experiment: Activation of intracellular glucocerebrosidase p.N370S mutant in gaucher patient fibroblast using 4-methylumbelliferyl beta-D-glucopyranoside as substrate assessed as concentration at which 50% of maximum increase in activity
[10] = target: T4, Lysosomal acid glucosylceramidase; experiment: Competitive inhibition of wild type human glucocerebrosidase using 4-methylumbelliferyl beta-D-glucopyranoside as substrate after 15 mins by Dixon and Line-Weaver Burk plot analysis […]

deltaTm [1] [K]	fold change (FC) [2]	fold change (FC) (Homo sapiens [3])	Activity (Homo sapiens [4]) [nM]	inhibition [5]	inhibition (Homo sapiens [6])	inhibition [7]	Ki [8] [nM]	Activity [9] [nM]	Ki [10] [nM]	Compound
10	2.7	1.3	500	inactive	inactive	inactive	250	800	–	CCN(CC)C(=O)CCCSCC[C@H]1NC[C@@H](O)[C@H](O)[C@H]1O
11	2.3	1.1	64	inactive	inactive	inactive	–	90	12	O=C(NCCSCC[C@H]1NC[C@@H](O)[C@H](O)[C@H]1O)Nc1ccccc1
11	2.2	1.4	1.2	inactive	inactive	inactive	–	5.3	6	O[C@@H]1[C@@H](O)[C@@H](CCSC2CCCC2)NC[C@H]1O
8.4	2.3	1.2	25	inactive	inactive	inactive	29	49	–	CC(C)(C)SCC[C@H]1NC[C@@H](O)[C@H](O)[C@H]1O
7.6	3.2	1.3	1500	inactive	inactive	inactive	450	4500	–	O=C(CCCSCC[C@H]1NC[C@@H](O)[C@H](O)[C@H]1O)N1CCOCC1
3.4	1.4	1.3	1700	inactive	inactive	inactive	2700	1800	–	C=C[C@H]1NC[C@@H](O)[C@H](O)[C@H]1O
3.6	1.5	1.1	44600	inactive	inactive	inactive	–	24000	–	O[C@H]1[C@H](O)CNC[C@@H]1O
7.8	2.3	1.4	2.2	inactive	inactive	inactive	76	38	–	CC(C)SCC[C@H]1NC[C@@H](O)[C@H](O)[C@H]1O
11	2.4	1.3	12	inactive	inactive	inactive	–	18	18	CCCCSCC[C@H]1NC[C@@H](O)[C@H](O)[C@H]1O
14	2	1.2	0.3	inactive	inactive	inactive	–	1.2	4.4	CC(C)CCSCC[C@H]1NC[C@@H](O)[C@H](O)[C@H]1O

The remaining lines, values behind:

Compound	deltaTm [1] [K]	fold change (FC) [2]	fold change (FC) (Homo sapiens [3])	Activity (Homo sapiens [4]) [nM]	inhibition [5]	inhibition (Homo sapiens [6])	inhibition [7]	Ki [8] [nM]	Activity [9] [nM]	Ki [10] [nM]
O[C@@H]1[C@@H](O)[C@@H](CCSCCc2ccccc2)NC[C@H]1O	14	2.2	1.1	2.1	inactive	inactive	inactive	–	2.8	3
O[C@@H]1[C@@H](O)[C@@H](CCSC2CCCCC2)NC[C@H]1O	13	2.2	1.3	0.6	inactive	inactive	inactive	–	1.3	4
CCSCC[C@H]1NC[C@@H](O)[C@H](O)[C@H]1O	7	2.5	1.3	300	inactive	inactive	inactive	180	600	–
CC[C@H]1NC[C@@H](O)[C@H](O)[C@H]1O	4.4	2.1	1.2	7000	inactive	inactive	inactive	1100	–	–
CCCC(=O)NCCSCC[C@H]1NC[C@@H](O)[C@H](O)[C@H]1O	8.2	2.7	1.3	2900	inactive	inactive	inactive	200	2700	–
O[C@@H]1[C@@H](O)[C@@H](CCSCc2ccccc2)NC[C@H]1O	13	2.1	1.1	2.6	inactive	inactive	inactive	–	1.6	19
O=C(CSCC[C@H]1NC[C@@H](O)[C@H](O)[C@H]1O)NCc1ccccc1	11	2.5	1.3	63	inactive	inactive	inactive	30	190	–
